TAAR1 ag: human TAAR1 agonists, primary screen, Fluo-8 calcium fluorescence, CHO RD-HGA16 cells. Trace amine-associated receptor 1 (Homo sapiens), Q96RJ0. vehicle wells 0%, saturating PEA agonist 100%. activation, % at 3 µM. actives 0.99% (n = 360,000);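 active = activation above the mean activation of all test compounds in the run plus 3 SD, cut at about 38% in these data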
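Signal – calcium-sensitive Fluo-8 signal, excitation 470-495, emission 515-575 nm · System – RD-HGA16 (CHO) cells co-expressing Gα16 and hTAAR1 · Incubation – 17-24 h seeding, 75 min 37 °C dye, 30 min RT · Compound dosing – 3 µM single concentration · Repeats – no replicates (n 1)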
TAAR1 antag: human TAAR1 antagonists, primary screen, Fluo-8 calcium fluorescence, CHO RD-HGA16 cells. actives 1.5% (n = 360,000). antagonist. inhibition, % at 3 µM. Trace amine-associated receptor 1 (Homo sapiens), Q96RJ0;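 active = inhibition above a per-plate cutoff, the mean inhibition of test compounds on that plate plus 3 SD, cut at about 49% in these data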;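 note: 0% = DMSO plus EC80 beta-PEA response and 100% = DMSO alone without agonist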
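Material: RD-HGA16 CHO cells with stable hTAAR1 and Gα16; Dosing: single nominal final test compound concentration of 3 µM; Schedule: seeding 17-24 h prior, 75-min 37 °C, 30-min RT dye loading; Detection: kinetic Fluo-8 calcium fluorescence measurement; Measure: % inhibition from peak post-agonist over basal fluorescence ratio; Benchmarks: vehicle and agonist controls.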
OXTR potentiator: human OXTR potentiators, primary screen, fluorescence, CHO-OTR cells, Fluo-8 calcium; actives 0.061% (n = 320,000); Fluo-8 calcium fluorescence, potentiator mode; 0% = oxytocin EC15, 100% = EC100; activation, % at 3 µM; Oxytocin receptor (Homo sapiens), P30559; AID 2445, 2010;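 active = activation above that plate's cutoff, the mean activation of tested compounds plus 3 SD, cut at about 6.6% in these data, passing the limit was not always enough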;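 note: 100% uses oxytocin at 75 nM as the full agonist control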
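System: human OTR in CHO cells; Also added: sub-maximal oxytocin, roughly EC15; Timing: compound 6 min at room temperature before oxytocin, 100 s read; Technique: Fluo-8 intracellular calcium fluorescence, ex 470-495, em 515-575 nm; Controls: oxytocin EC15 low and EC100 high; Replication: singlicate.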
V1R ag counter: agonists of human V1a receptor, primary screen, counter-screen for OXTR agonist project, fluorescence, CHO-V1R cells; Vasopressin V1a receptor (Homo sapiens), P37288; Fluo-8 calcium fluorescence, agonist mode; 0% DMSO, 100% 3 nM vasopressin; activation, % at 3 µM; actives 0.25% (n = 320,000); AID 2797, 2010;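 active = activation above the mean activation of all tested compounds plus 3 SD, per screening run, cut at about 20% in these data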;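 note: signal is peak over basal fluorescence ratio across a 100 second FLIPR read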
Target sequence (P37288 whole entry, looked up): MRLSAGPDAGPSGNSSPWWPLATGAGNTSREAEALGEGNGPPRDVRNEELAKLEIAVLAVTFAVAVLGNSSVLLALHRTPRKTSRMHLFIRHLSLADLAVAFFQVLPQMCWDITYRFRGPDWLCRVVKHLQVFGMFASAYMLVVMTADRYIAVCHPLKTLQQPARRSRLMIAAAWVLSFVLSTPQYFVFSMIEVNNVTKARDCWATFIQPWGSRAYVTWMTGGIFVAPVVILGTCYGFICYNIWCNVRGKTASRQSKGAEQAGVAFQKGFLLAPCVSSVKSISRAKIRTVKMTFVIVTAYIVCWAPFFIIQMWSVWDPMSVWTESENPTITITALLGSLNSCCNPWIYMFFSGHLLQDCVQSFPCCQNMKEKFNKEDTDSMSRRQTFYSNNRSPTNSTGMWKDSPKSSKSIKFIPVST
OXTR agonist: human OXTR agonists, primary screen, fluorescence, CHO-OTR cells, Fluo-8 calcium; Oxytocin receptor (Homo sapiens), P30559; Fluo-8 calcium fluorescence; normalized: DMSO 0%, oxytocin 100%; activation, % at 3 µM; actives 0.32% (n = 320,000);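 active = activation above the mean of all tested compounds plus 3 SD, cutoff set per screening run, cut at about 20% in these data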;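 note: peak over basal fluorescence ratio from a 100 s FLIPR kinetic read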
Numbers without * were called inactive; . = no result shown; + = active, no number. This is a sample that favours compounds with a hit; in the whole collection about 2.3% have one here.

SMILES | TAAR1 ag | TAAR1 antag | OXTR potentiator | V1R ag counter | OXTR agonist
CC(=O)Nc1ccccc1OCCCN1CCC(C(O)(c2ccccc2)c2ccccc2)CC1 | 5 | 1 | . | . | .
NC(=O)CSc1nc2ccccc2c(=O)n1Cc1ccco1 | 2 | -4 | 0 | 1 | 0
CC(=O)Oc1ccc2c(c1)Oc1cc(OC(C)=O)ccc1C21OC(=O)c2ccccc21 | . | . | -9 | + | 938*
CC(C)(C)[C@H]1COC(=O)[C@@H](Cc2ccc(F)cc2)C/C=C\C[C@@H](CC(=O)N[C@@H](CO)Cc2ccccc2)C(=O)N1 | 22 | 58* | 5 | 1 | -1
COc1cc(N2CCC(O)CC2)ccc1Nc1cc(Nc2ccccc2S(=O)(=O)C(C)C)c2cc[nH]c2n1 | 9 | 28 | . | . | .
COc1ccc(-n2c(=S)[nH]c3cc(C(=O)Nc4ccc(F)cc4)ccc3c2=O)c(OC)c1 | 8 | 29 | -14 | 5 | 6
CCOC(=O)C1CCCN(C(=O)CNC(=O)c2nn(-c3ccc(OC)c(Cl)c3)c(=O)c3ccccc23)C1 (stereo not drawn) | 38* | 51* | 0 | -2 | -2
CSc1ccccc1NC(=O)c1cc(-c2cccnc2)nc2ccc(Br)cc12 | 4 | 50* | -7 | -1 | -2
CCCC(=O)Nc1ccc(C(=O)Nc2cc(C(F)(F)F)ccc2Cl)cc1 | 42* | 19 | -22 | 15 | 16
COc1ccc(C)c2sc(N(CCCN(C)C)C(=O)c3ccc(S(=O)(=O)N4CCc5ccccc5C4)cc3)nc12 | 48* | 41 | -12 | 4 | 16
COc1ccc(C2C(C(=O)c3ccccc3)N3c4ccccc4C=CC3C2[N+](=O)[O-])cc1 (stereo not drawn) | 43* | 19 | . | . | .
CSC1=NSC2=NC(=O)/C(=C/c3coc4ccc(O)cc4c3=O)C(=N)N12 | 412* | 109* | -19 | 77* | 104*
COc1cc(-c2cc(NC=O)c3ncc(-c4ccccc4)n3c2)cc(OC)c1OC | 13 | 63* | . | . | .
CCNC(=O)c1ccccc1SCc1ccccc1 | 8 | 0 | 1 | 2 | -1
COc1ccc(OC)c(/C=C2\SC(=S)N(NS(=O)(=O)c3ccccc3)C2=O)c1 | -4 | -10 | -5 | -1 | -2
CC(=O)c1c(C)[nH]c(C(=O)CSc2nnc(-c3ccccc3)o2)c1C | 33 | 56* | -16 | 9 | 11
COc1ccc(-c2ccc(C(=O)Nc3ccc(NC(C)=O)cc3)c3occc23)c(C)c1 | 14 | 51* | . | . | .
COC(=O)[C@H](CO)N1C(=O)[C@@H]2[C@H](C1=O)C1C=C[C@H]2C1 | 1 | 15 | . | . | .
COc1ccc(N(C)S(=O)(=O)c2cccc(C(=O)OCC(=O)NCc3ccccc3OC)c2)cc1 | 11 | 57* | -6 | 4 | 4
COCCNC(=O)c1ccc(Cl)c(S(=O)(=O)Nc2cccc(C)c2C)c1 | 1 | -2 | -13 | 1 | 0
O=C(/C=C/c1cccc(F)c1)OCC(=O)N1CCc2ccccc21 | 20 | 49* | 3 | 1 | -1
Cc1ccccc1C(=O)NNC(=S)NC(=O)COc1ccccc1 | 1 | -21 | 4 | 0 | 0
CCn1ncc(CN2CCCC(C(=O)Nc3cccc(-c4cc5ccccc5[nH]4)c3)C2)c1C (stereo not drawn) | 41* | 21 | 0 | 7 | 3
Cc1ccc(S(=O)(=O)N2CCCCC2)cc1NC(=O)COC(=O)c1cccn1C | 13 | 10 | -10 | 2 | 2
CCN(CC)S(=O)(=O)c1cc(NC(=O)C2CCN(c3ncnc4sc(C)c(C)c34)CC2)ccc1Cl | 5 | 65* | -11 | 1 | -1
CC(=O)Nc1ccc(C(=O)OCC(=O)N(c2ccccc2)C2CCCCC2)cc1 | 12 | 50* | -8 | 1 | 1
CCOc1ccc(C(C)=O)cc1CSC(=N)N | 12 | -6 | -11 | 1 | 0
CC(C)(C)N1CC(OC(N)=O)C1 | 3 | -15 | -3 | 1 | 0
Cc1ccccc1N1C(=O)c2cccc3c(N(C)CCO)ccc(c23)C1=O | 22 | 27 | -15 | 24* | 25*
